# From ChEMBL document CHEMBL4842354, “Synthesis, structure-activity relationships, cocrystallization and cellular characterization of novel smHDAC8 inhibitors for the treatment of schistosomiasis” (Eur J Med Chem, 2021)
# pIC50: −log10 of the molar value.
# Legend:
# Schistosoma mansoni [1] = test: Antischistosomal activity against Schistosoma mansoni schistosomula at 10 uM incubated for 48 hrs by Alamar Blue assay; assay type: functional
# How it was run: (§1)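 S. mansoni newly transformed schistosomula from mechanically transformed cercariae, 100 NTS/well in Medium 199 with 10% FCS, penicillin, streptomycin and rifampicin. Pre-cultured 3 h at 37°C, 5% CO2. Compounds from 20 mM DMSO stocks, final 10 or 20 μM. Alamar Blue added after 48 h exposure, then 24 h more. Resorufin read at Ex 530/Em 590 nm. Live and ethanol-killed larvae as controls; triplicate wells, two biological replicates.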
# HEK293 = test: Cytotoxicity against human HEK293 assessed as reduction in cell viability at 50 uM measured for 24 hrs by Alamar Blue assay; assay type: cell-based; details: hek293, 24 h
# How it was run: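 HEK293 cells in DMEM with 10% FCS and 5 mM glutamine at 37°C, 5% CO2, seeded at 1.5×10^3 cells/well. Compounds added at 50 μM. AlamarBlue added after 24 h and incubated a further 21 h. Resorufin fluorescence read at Ex 530/Em 590 nm. Triplicates; daunorubicin positive control.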
# Histone deacetylase 8 [2] = target: T1, Histone deacetylase 8 (Schistosoma mansoni, UniProt A5H660); test: Inhibition of Schistosoma mansoni HDAC8 using Fluor de Lys as substrate incubated for 90 mins by fluorescence method
# T1 sequence (A5H660 whole entry): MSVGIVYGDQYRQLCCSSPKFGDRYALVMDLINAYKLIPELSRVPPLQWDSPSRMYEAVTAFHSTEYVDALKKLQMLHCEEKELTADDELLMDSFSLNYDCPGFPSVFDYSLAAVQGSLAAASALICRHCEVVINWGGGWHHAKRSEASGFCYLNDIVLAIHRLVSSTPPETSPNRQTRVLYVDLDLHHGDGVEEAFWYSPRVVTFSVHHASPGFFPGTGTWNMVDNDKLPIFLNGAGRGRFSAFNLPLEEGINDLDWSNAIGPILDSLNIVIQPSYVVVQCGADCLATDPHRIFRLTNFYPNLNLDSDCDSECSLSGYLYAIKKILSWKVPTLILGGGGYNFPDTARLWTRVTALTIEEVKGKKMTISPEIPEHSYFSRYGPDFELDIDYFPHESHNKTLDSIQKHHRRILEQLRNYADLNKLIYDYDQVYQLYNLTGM
# How it was run: (§2)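 Recombinant smHDAC8 or hHDAC8 (Romier lab) run to Fluor de Lys HDAC8 kit protocol. Substrate H2N-Arg-His-Lys(Ac)-Lys(Ac)-AMC at 50 μM with increasing inhibitor concentrations, 90 min at 37°C. Stop solution holding inhibitor plus trypsin, then 20 min at 37°C to release AMC. Fluorescence read at Ex 355/Em 460 nm.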
# Schistosoma mansoni [3] = test: Antischistosomal activity against Schistosoma mansoni schistosomula at 20 uM incubated for 48 hrs by Alamar Blue assay; assay type: functional; how it was run: as §1
# [4] = target: T2, Histone deacetylase 8 (Homo sapiens) (UniProt Q9BY41); test: Inhibition of human recombinant HDAC8 at 1 uM using H2N-Arg-His-Lys(Ac)-Lys(Ac)-AMC as substrate after 90 mins by fluorescence based micro plate assay; how it was run: as §2
# T2 sequence (whole entry): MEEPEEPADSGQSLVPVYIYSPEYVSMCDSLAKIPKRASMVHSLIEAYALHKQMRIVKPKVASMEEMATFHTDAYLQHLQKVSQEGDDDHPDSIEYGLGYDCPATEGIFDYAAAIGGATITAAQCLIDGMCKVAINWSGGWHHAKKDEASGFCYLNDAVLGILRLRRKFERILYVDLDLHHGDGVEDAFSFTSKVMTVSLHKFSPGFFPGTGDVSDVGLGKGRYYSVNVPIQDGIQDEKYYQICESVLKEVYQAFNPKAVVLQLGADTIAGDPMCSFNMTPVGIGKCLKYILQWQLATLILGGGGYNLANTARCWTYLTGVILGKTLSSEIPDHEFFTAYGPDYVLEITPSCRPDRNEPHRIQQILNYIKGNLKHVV
# Histone deacetylase 8 [5] = target: T3, Histone deacetylase 8 (Homo sapiens, UniProt Q9BY41); test: Inhibition of human recombinant HDAC8 using H2N-Arg-His-Lys(Ac)-Lys(Ac)-AMC as substrate after 90 mins by fluorescence based micro plate assay
# T3 sequence (Q9BY41 whole entry): T2 sequence (whole entry)
# Histone deacetylase 1 = Histone deacetylase 1 (Homo sapiens, UniProt Q13547); test: Inhibition of recombinant human HDAC1 using ZMAL as substrate incubated for 90 mins by fluorescence based micro plate assay
# Sequence of Histone deacetylase 1 (Q13547 whole entry): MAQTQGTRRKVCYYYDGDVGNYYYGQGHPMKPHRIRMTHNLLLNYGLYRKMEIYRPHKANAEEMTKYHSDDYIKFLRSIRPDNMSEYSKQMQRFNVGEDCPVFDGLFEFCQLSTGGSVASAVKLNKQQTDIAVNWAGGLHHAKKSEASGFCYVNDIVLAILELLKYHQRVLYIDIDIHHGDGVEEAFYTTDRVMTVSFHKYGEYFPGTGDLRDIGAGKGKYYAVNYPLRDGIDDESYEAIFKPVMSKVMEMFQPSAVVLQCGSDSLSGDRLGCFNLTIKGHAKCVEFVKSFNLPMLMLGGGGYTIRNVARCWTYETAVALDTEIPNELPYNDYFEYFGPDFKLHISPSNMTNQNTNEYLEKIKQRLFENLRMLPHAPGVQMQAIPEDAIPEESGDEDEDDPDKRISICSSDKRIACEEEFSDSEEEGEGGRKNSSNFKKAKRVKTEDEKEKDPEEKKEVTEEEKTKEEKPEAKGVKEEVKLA
# [6] = target: T4, Protein deacetylase HDAC6 (Homo sapiens, UniProt Q9UBN7); test: Inhibition of recombinant human HDAC6 using ZMAL as substrate incubated for 90 mins by fluorescence based micro plate assay
# T4 sequence (Q9UBN7 whole entry): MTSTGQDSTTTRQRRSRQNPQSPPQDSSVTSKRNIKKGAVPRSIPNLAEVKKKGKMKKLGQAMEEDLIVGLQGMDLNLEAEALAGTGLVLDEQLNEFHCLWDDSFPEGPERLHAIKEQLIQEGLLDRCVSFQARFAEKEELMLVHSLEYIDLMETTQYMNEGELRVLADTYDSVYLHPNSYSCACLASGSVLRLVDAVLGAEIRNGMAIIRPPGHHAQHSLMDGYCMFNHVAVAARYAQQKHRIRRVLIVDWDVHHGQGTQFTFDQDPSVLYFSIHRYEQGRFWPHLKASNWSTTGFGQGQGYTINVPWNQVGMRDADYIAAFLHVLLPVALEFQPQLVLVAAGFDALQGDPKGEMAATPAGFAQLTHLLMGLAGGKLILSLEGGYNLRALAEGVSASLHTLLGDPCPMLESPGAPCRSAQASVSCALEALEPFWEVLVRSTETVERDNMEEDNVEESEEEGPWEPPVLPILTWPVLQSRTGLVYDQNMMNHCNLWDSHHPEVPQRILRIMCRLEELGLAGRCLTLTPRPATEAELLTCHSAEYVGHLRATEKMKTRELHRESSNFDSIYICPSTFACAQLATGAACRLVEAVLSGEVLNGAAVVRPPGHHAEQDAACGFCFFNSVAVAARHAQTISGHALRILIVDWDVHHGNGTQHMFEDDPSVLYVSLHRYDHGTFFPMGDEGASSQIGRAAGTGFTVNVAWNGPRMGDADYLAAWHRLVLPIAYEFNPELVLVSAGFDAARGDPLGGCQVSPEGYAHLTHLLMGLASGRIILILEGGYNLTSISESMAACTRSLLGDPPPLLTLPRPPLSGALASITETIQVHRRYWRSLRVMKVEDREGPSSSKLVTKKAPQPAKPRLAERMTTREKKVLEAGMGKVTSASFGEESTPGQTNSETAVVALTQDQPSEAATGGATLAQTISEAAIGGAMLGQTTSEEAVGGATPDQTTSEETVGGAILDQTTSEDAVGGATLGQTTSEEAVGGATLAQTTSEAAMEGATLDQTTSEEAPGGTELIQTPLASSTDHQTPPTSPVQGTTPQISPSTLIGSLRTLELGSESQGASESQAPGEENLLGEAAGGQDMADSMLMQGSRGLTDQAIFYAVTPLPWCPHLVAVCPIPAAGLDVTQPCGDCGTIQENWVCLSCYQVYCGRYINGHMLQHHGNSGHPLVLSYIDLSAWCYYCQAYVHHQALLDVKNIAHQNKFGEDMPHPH
pIC50 (Histone deacetylase 8 [2]),inhibition [4],pIC50 (Histone deacetylase 8 [5]),pIC50 (Histone deacetylase 1),pIC50 [6],SMILES,Activity (Schistosoma mansoni [1]),Activity (HEK293),Activity (Schistosoma mansoni [3])
6.24,29%,,,,COc1ccc(C(=O)NO)cc1NC(=O)c1nc2ccccc2[nH]1,69.5%,83.5%,47.1%
6.74,31%,,,,COc1ccc(C(=O)NO)cc1C(=O)Nc1ccc(Cl)cc1Cl,88.2%,58.3%,83.4%
6.54,,7.05,,,COc1ccc(C(C)=O)cc1NC(=O)c1cc(C(=O)NO)ccc1Cl,62.6%,89.1%,32.3%
6.74,,7.05,,,COc1ccc(C(C)=O)cc1NC(=O)c1cc(C(=O)NO)ccc1C,75.2%,94.8%,69.5%
7.00,,6.64,4.68,5.11,CCOc1ccc(C(=O)NO)cc1NC(=O)c1ccc(Cl)cc1Cl,56.2%,86.8%,56.4%
6.14,,,,,COc1ccc(C(=O)NO)cc1NC(=O)c1ccc(OC(C)C)cc1,72.6%,93.1%,56.2%
6.14,66%,,,,CCCOc1ccc(C(=O)Nc2cc(C(=O)NO)ccc2OC)cc1,70.7%,93.2%,51.6%
6.49,48%,,,,COc1ccc(C(=O)NO)cc1NC(=O)c1ccc(-c2ccc(F)cc2)cc1Cl,74.6%,83.5%,60.5%
7.00,,6.66,5.41,5.82,CSc1ccc(C(=O)NO)cc1NC(=O)c1ccc(-c2ccccc2)cc1,57.4%,82.3%,64.9%
6.48,61%,,,,CCOc1ccc(C(C)=O)cc1NC(=O)c1cc(C(=O)NO)ccc1OC,64.3%,59.9%,56.7%
6.70,,6.54,,,COc1ccc(C(=O)NO)cc1NC(=O)c1ccc2[nH]c3c(c2c1)CN(C)CC3.Cl,98%,71.1%,100%
6.66,,7.00,,,COc1ccc(C(=O)NO)cc1C(=O)Nc1ccc2sccc2c1,82.1%,95.6%,77.1%
6.55,25%,,,,O=C(NO)c1ccc(Cl)c(NC(=O)c2ccc(-c3ccc(F)cc3)cc2Cl)c1,63.4%,82.2%,56.6%
6.28,34%,,,,Cc1ccc(C(=O)NO)cc1NC(=O)c1cccc(OCc2c(Cl)cccc2Cl)c1,38.4%,66.6%,22.3%
6.35,60%,,,,Cc1ccc(C(=O)NO)cc1NC(=O)c1cccc(OCc2ccccc2)c1,67.3%,81.4%,46.5%
6.40,,6.35,4.96,6.80,O=C(NO)c1ccc(Cl)c(NC(=O)c2ccc(-c3ccccc3)cc2)c1,62.3%,81.7%,55.1%
6.80,,6.23,5.11,6.92,CCOc1ccc(C(C)=O)cc1NC(=O)c1cccc(C(=O)NO)c1,81%,81.2%,67.3%
6.49,,6.82,,,COc1ccc(C(=O)NO)cc1NC(=O)c1cccc2c1/C(=N/O)c1ccccc1-2,98.5%,76.6%,96%
6.35,,6.07,,,COc1ccc(C(=O)NO)cc1NCc1cccc2c1oc1ccccc12,,,
6.68,,7.15,,,CCOc1ccc(C(C)=O)cc1NC(=O)c1cc(C(=O)NO)ccc1C,42.1%,87.7%,37%
,,,,,O=C(C1CCCCC1)N1CC(=O)N2CCc3ccccc3C2C1 (stereo not drawn) [PRAZIQUANTEL],92.1%,99.3%,88.9%
6.51,,,,,COc1ccc(C(=O)NO)cc1C(=O)Nc1ccc(Cl)cc1,77.3%,27.5%,59.2%
6.48,,6.74,,,COc1ccc(C(=O)NO)cc1NC(=O)c1cccc2cccnc12,62%,77%,40%
6.48,,,5.47,6.22,Cc1ccc(C(=O)NO)cc1C(=O)Nc1ccc(Cl)cc1,69.1%,67.6%,50.2%
6.54,,6.89,,6.41,COc1ccc(C(=O)NO)cc1NC(=O)c1ccc(-c2ccccc2)cc1,64.8%,12.3%,33.4%
5.68,63%,,,,COc1ccc(C(=O)Nc2cc(C(=O)NO)ccc2OC)c(OC)c1,65.3%,88.4%,66.5%
6.21,59%,,,,COc1ccc(C(=O)NO)cc1NC(=O)c1cccc(OCc2ccccc2)c1,61%,95.4%,56.2%
